Tests used:
Assay type in all cases: functional
[1] = system: Mus musculus; assay: Exploratory activity of mice determined by an antimex activity meter, 50 mg/kg of dose was administered perorally; settings: Mus musculus, po
Outline: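 Male Std-ddY mice (20-25 g), five per dose; compound in 0.5% aqueous tragacanth given orally. Two hours later each mouse placed in an Animex activity meter cage and locomotor activity counted for 3 min. Mean suppression expressed as percent inhibition of control; ED50 by Litchfield-Wilcoxon.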

[2] = system: Mus musculus; assay: Antiexploratory activity (EXPL) of mice determined by an antimex activity meter, 10 mg/kg of dose was administered perorally; No inhibition; settings: route oral
[3] = system: Mus musculus; assay: (§1) 3,4 -Dihydroxy phenylacetic acid (DOPAC) levels in mouse brain at 50 mg/kg dose.
Outline: (§2)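 Male Std-ddY mice, 20-25 g, dosed orally with compound in 0.5% aqueous tragacanth. DOPAC was measured fluorometrically after purification by column chromatography on Sephadex G-10 and QAE-Sephadex. Brains from five mice per compound were pooled for each determination.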

[4] = system: Mus musculus; assay: (§3) 3,4 -Dihydroxy phenylacetic acid (DOPAC) levels in mouse brain at 10 mg/kg dose.; outline: as §2
[5] = system: Mus musculus; assay: The homovanillic acid (HVA) levels in mouse brain at 10 mg/kg of dose.
Outline: (§4)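 Mice dosed orally in 0.5% aqueous tragacanth; brains of five mice per compound pooled. Homovanillic acid measured in brain extracts and reported as brain level.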

[6] = system: Mus musculus; assay: Antireserpine activity (RES) of mice after peroral administration of 50 mg/kg of compound; Slight inhibition (31-50%); settings: route oral
[7] = system: Mus musculus; assay: Antiexploratory activity (EXPL) of mice determined by an antimex activity meter, 50 mg/kg of dose was administered perorally; potent inhibition; settings: route oral
[8] = system: Canis familiaris; assay: Inhibition of apomorphine induced emesis in dogs at 1 mg/kg of dose.; settings: Canis lupus familiaris
Outline: (§5)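 Beagle dogs (10-15 kg), groups of three, given compound po in a gelatin capsule; 2 h later apomorphine hydrochloride 0.3 mg/kg sc. Vomiting counted for 1 h; mean inhibition as percent of control. ED50 is the dose giving 50% inhibition of emesis, by Litchfield-Wilcoxon.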

[9] = system: Mus musculus; assay: The homovanillic acid (HVA) levels in mouse brain at 50 mg/kg of dose.; outline: as §4
[10] = system: Mus musculus; assay: Exploratory activity of mice determined by an antimex activity meter, 10 mg/kg of dose was administered perorally; settings: route oral
[11] = system: Mus musculus; assay: Antiexploratory activity (EXPL) of mice determined by an antimex activity meter, 50 mg/kg of dose was administered perorally; Moderate inhibition (51-71%); settings: route oral
[12] = system: Mus musculus; assay: Antireserpine activity (RES) of mice after peroral administration of 50 mg/kg of compound; Moderate inhibition (51-71%); settings: route oral
[13] = system: Mus musculus; assay: Antipentylene tetrazole activity was determined in mice when administered perorally; settings: po
Outline: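 Groups of five male Std-ddY mice received compound orally in 0.5% tragacanth, then pentylenetetrazole 175 mg/kg ip. Blockade of the tonic extensor component scored as anticonvulsant. ED50 was the dose protecting 50% of animals (Litchfield-Wilcoxon).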

[14] = system: Mus musculus; assay: Antitremorine activity(TRM) of mice after peroral administration of 100 mg/kg of compound; No inhibition; settings: route oral
[15] = system: Mus musculus; assay: Antimaximal electroshock seizure activity was determined in mice when administered perorally; settings: po
[16] = system: Mus musculus; assay: Antireserpine activity (RES) of mice after peroral administration of 100 mg/kg of compound; No inhibition; settings: route oral
[17] = system: Mus musculus; assay: Antiexploratory activity (EXPL) of mice determined by an antimex activity meter,100 mg/kg of dose was administered perorally; Slight inhibition (31-50%)
[18] = system: Mus musculus; assay: Antimaximal electroshock seizure (MES) activity in mice after peroral administration of 100 mg/kg of compound; 3/5; settings: route oral
[19] = system: Mus musculus; assay: Antimaximal electroshock seizure (MES) activity in mice after peroral administration of 100 mg/kg of compound; 0/5; settings: route oral
[20] = system: Mus musculus; assay: Antiexploratory activity (EXPL) of mice determined by an antimex activity meter, 50 mg/kg of dose was administered perorally; No inhibition; settings: route oral
[21] = system: Mus musculus; assay: Antireserpine activity (RES) of mice after peroral administration of mg/kg of compound; Slight inhibition (31-50%)
[22] = system: Canis familiaris; assay: Inhibition of apomorphine induced emesis in dogs when administered perorally; settings: Canis lupus familiaris, po; outline: as §5
[23] = system: Mus musculus; assay: as §1; remark: listed apart in the source
Outline: (§6)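 Male Std-ddY mice (20-25 g) dosed orally with compound dissolved or suspended in 0.5% aqueous tragacanth. DOPAC measured fluorometrically after purification by column chromatography on Sephadex G-10 and QAE-Sephadex. Brains from five mice per compound pooled for the determination.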

[24] = system: Mus musculus; assay: Antiexploratory activity (EXPL) of mice determined by an antimex activity meter, 10 mg/kg of dose was administered perorally; settings: route oral
Outline: (§7)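 Male Std-ddY mice (20-25 g), five per dose, given compound orally in 0.5% aqueous tragacanth. Two hours later each mouse was placed in the activity-meter cage and locomotor activity was counted for 3 min. Suppression is expressed as percent inhibition of control. ED50 (dose giving 50% inhibition) calculated by Litchfield-Wilcoxon.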

[25] = system: Mus musculus; assay: Concentration of compound that causes ptosis in the mice when administered perorally; settings: po
Outline: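 Five male Std-ddY mice per group were dosed orally in 0.5% aqueous tragacanth. At 2 h, eyelid closure was scored macroscopically (8 open to 0 fully closed). Group mean scores formed a dose-response curve. ED50 was the dose reducing the mean score to 50%.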

[26] = system: Mus musculus; assay: Concentration of compound that causes catalepsy in the mice when administered perorally; settings: po
Outline: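 Male Std-ddY mice were dosed orally, vehicle 0.5% aqueous tragacanth. At 2 h, forepaws were placed on a rod 4.5 cm high. Failure to remove the paws within 30 s in three successive trials was scored cataleptic. ED50 was the dose giving catalepsy in 50% of mice (Litchfield-Wilcoxon).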

[27] = system: Mus musculus; assay: Antiexploratory activity (EXPL) of mice determined by an antimex activity meter, 50 mg/kg of dose was administered perorally; settings: route oral; outline: as §7
[28] = system: Mus musculus; assay: The homovanillic acid (HVA)levels in mouse brain at 50 mg/kg of dose.
Outline: (§8)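 Male Std-ddY mice (20-25 g) dosed orally with compound in 0.5% aqueous tragacanth (solution or suspension). Brain homovanillic acid (HVA) determined by a published method. Brains from five mice per compound pooled for one determination.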

[29] = system: Rattus norvegicus; assay: Inhibition of self stimulation response in rats when administered perorally.; settings: po
Outline: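 Male Wistar HLA rats (300-400 g) with chronic electrodes implanted in the lateral posterior hypothalamus; only rats lever-pressing steadily at 50-100/min were used. Compound given po in 0.5% tragacanth. Self-stimulation counted for 10 min before and 2 h after dosing. ED50 is the dose giving ≥50% rate inhibition in 50% of rats (Litchfield-Wilcoxon).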

[30] = system: Mus musculus; assay: as §3; outline: as §6; remark: listed apart in the source
[31] = system: Mus musculus; assay: Antiexploratory activity (EXPL) of mice determined by an antimex activity meter, when administered perorally; settings: po; outline: as §7
[32] = system: Mus musculus; assay: The homovanillic acid (HVA)levels in mouse brain at 10 mg/kg of dose.; outline: as §8
[33] = system: Mus musculus; assay: Inhibition of conditioned avoidance response in mice when administered perorally; settings: po
Outline: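 One-way active avoidance in male Std-ddY mice in a dark/light two-compartment box. Mice trained to move to the lit side on a warning stimulus to escape floor shock; groups of 10 avoiding at >80% in 10 trials. Compound po in 0.5% tragacanth. ED50 is the dose halving avoidance rate (Litchfield-Wilcoxon).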

[34] = system: Mus musculus; assay: Antiexploratory activity (EXPL) of mice determined by an antimex activity meter, 100 mg/kg of dose was administered perorally; Moderate inhibition (51-71%); settings: route oral
[35] = system: Mus musculus; assay: Antitremorine activity(TRM) of mice after peroral administration of 100 mg/kg of compound; Slight inhibition (31-50%); settings: route oral
[36] = system: Mus musculus; assay: Antireserpine activity (RES) of mice after peroral administration of 100 mg/kg of compound; Moderate inhibition (51-71%); settings: route oral
[37] = system: Mus musculus; assay: Antimaximal electroshock seizure (MES) activity in mice after peroral administration of 100 mg/kg of compound; 2/5; settings: route oral
[38] = system: Mus musculus; assay: Antiexploratory activity (EXPL) of mice determined by an antimex activity meter, 100 mg/kg of dose was administered perorally; No inhibition; settings: route oral

CCN1CCN(C2=Nc3ccccc3CC=C2c2ccc(F)cc2)CC1.Cl.Cl
inhibition in vivo at 50 mg/kg [1]: 86.8%
inhibition in vivo at 10 mg/kg [2]: < 30%
Control [3]: 345%
Control [4]: 287%
Control [5]: 432%
inhibition in vivo at 50 mg/kg [6]: 31%
inhibition in vivo at 50 mg/kg [7]: > 71%
inhibition in vivo at 1 mg/kg [8]: 100%
Control [9]: 461%
inhibition in vivo at 10 mg/kg [10]: 10.6%

CN1CCN(C2=Nc3ccccc3CC=C2c2ccc(O)cc2)CC1
inhibition in vivo at 50 mg/kg [11]: 51%
inhibition in vivo at 50 mg/kg [12]: 51%

Cc1ccc2c(c1)CC=C(c1ccccc1)C(N1CCN(CCO)CC1)=N2.O=C(O)/C=C/C(=O)O
ED50 [13]: 39.4 mg/kg
inhibition in vivo at 100 mg/kg [14]: < 30%
ED50 [15]: 103 mg/kg
inhibition in vivo at 100 mg/kg [16]: < 30%
Inhibition [17]: 31%
Activity [18]: 3

Cl.Cl.OCCN1CCN(C2=Nc3ccccc3CC=C2c2cccc(Cl)c2)CC1
Activity [19]: 0
inhibition in vivo at 50 mg/kg [20]: < 30%
Inhibition [21]: 31%

CN1CCN(C2=Nc3cc(Cl)ccc3Nc3ccccc32)CC1 [CLOZAPINE]
ED50 [22]: 12.6 mg/kg
Control % at 50 mg/kg [23]: 324%
inhibition in vivo at 10 mg/kg [24]: 50.6%
ED50 [25]: 15.8 mg/kg
inhibition in vivo at 1 mg/kg [8]: 27.4%
ED50 [26]: > 100 mg/kg
inhibition in vivo at 50 mg/kg [27]: 87.8%
Control % at 50 mg/kg [28]: 274%
ED50 [29]: 77.1 mg/kg
Control % at 10 mg/kg [30]: 128%
ED50 [31]: 8.45 mg/kg
Control % at 10 mg/kg [32]: 106%
ED50 [33]: 9.68 mg/kg

CN1CCN(C2=Nc3ccccc3CC=C2c2ccccc2Cl)CC1.Cl.Cl
inhibition in vivo at 100 mg/kg [34]: 51%
Activity [19]: 0
inhibition in vivo at 100 mg/kg [35]: 31%
inhibition in vivo at 100 mg/kg [36]: 51%

CCN1CCN(C2=Nc3ccc(Br)cc3CC=C2c2ccc(Cl)cc2)CC1.O=C(O)/C=C/C(=O)O
Activity [37]: 2
inhibition in vivo at 100 mg/kg [38]: < 30%
inhibition in vivo at 100 mg/kg [14]: < 30%
inhibition in vivo at 100 mg/kg [16]: < 30%

Reference: ChEMBL document CHEMBL1124216, “A novel class of potential central nervous system agents. 3-Phenyl-2-(1-piperazinyl)-5H-1-benzazepines” (1988)
